B1: WT Bim: wild-type Bim protein in thymocyte lysates (protein)
chain: MAKQPSDVSSECDREGGQLQPAERPPQLRPGAPTSLQTEPQGNPDGEGDRCPHGSPQGPLAPPASPGPFATRSPLFIFVRRSSLLSRSSSGYFSFDTDRSPAPMSCDKSTQTPSPPCQAFNHYLSAMASIRQSQEEPEDLRPEIRIAQELRRIGDEFNETYTRRVFANDYREAEDHPQMVILQLLRFIFRLVWRRH

Assays:
thymocytes (Bim level) = test: Bim expression in thymocytes; format: cell-based, mouse; settings: mutant and WT thymocytes; Western blot
Bcl-2 = test: Coimmunoprecipitation from thymocyte lysates, Bcl-2; format: binding, mouse; settings: 1% Triton X-100 buffer, pH 7.4, anti-Bim 3C5
How it was run: (§1)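 Thymocytes came from WT and Bim BH3-replacement knockin mice. Cells were lysed in 20 mM Tris pH 7.4, 135 mM NaCl, 1.5 mM MgCl2, 1 mM EGTA, 10% glycerol, 1% Triton X-100 and protease inhibitors. Bim was immunoprecipitated with rat mAb 3C5 (N-terminal epitope, all isoforms and mutants). Partners were shown by SDS-PAGE/Western blot with ECL: hamster mAb 3F11 (Bcl-2), rabbit polyclonals (Bcl-xL, Mcl-1).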

Bcl-xL = test: Coimmunoprecipitation from thymocyte lysates, Bcl-xL; format: binding, mouse; settings: 1% Triton X-100 buffer, pH 7.4, anti-Bim 3C5
How it was run: as §1

Mcl-1 = test: Coimmunoprecipitation from thymocyte lysates, Mcl-1; format: binding, mouse; settings: 1% Triton X-100 buffer, pH 7.4, anti-Bim 3C5
How it was run: as §1

Row | Molecule | Bim expression (thymocytes (Bim level)) | coimmunoprecipitation with Bcl-2 (Bcl-2) | coimmunoprecipitation with Bcl-xL (Bcl-xL) | coimmunoprecipitation with Mcl-1 (Mcl-1)
1 | C[C@H](CCC(=O)O)C[C@H](C)C[C@H](C)C(=O)/C=C(\O)[C@H](C)C[C@H](C)C/C=C/[C@@H](C)[C@@H](O)[C@@H](C)[C@@H](O)C[C@@H]1CC[C@@](C)([C@H]2CC[C@@](C)([C@@H](C)O)O2)O1 [ionomycin] | increased Bim expression comparably in both the mutant and WT thymocytes | – | – | –
2 | B1 | – | bound all of these prosurvival proteins | bound all of these prosurvival proteins | bound all of these prosurvival proteins

From paper PMC2728397 (The Journal of Cell Biology, 2009)
